# Experimental data published in PubChem BioAssay AID602434 (Sanford-Burnham Center for Chemical Genomics, 2012).
# Biological target: CHO-CHOP luciferase reporter, UPR activation, luminescence
# Assay: PERK-eIF2a-CHOP reporter activation – CHO-CHOP cells, luciferase luminescence, set 3, SAR follow-up (AID 602434)
# Procedure, shortened: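 Test system: CHO-CHOP luciferase reporter cells. Times: cells plated 16-18 h before dosing, 6 h compound exposure at 37 °C. Signal: luminescence with Steady-Glo luciferase reagent.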
row,Compound,EC50 [nM]
1,CC1CCN(S(=O)(=O)c2ccc(NC(=O)c3ccc([N+](=O)[O-])o3)cc2)CC1,761
2,O=C(Nc1ccc(S(=O)(=O)N2CCC(F)CC2)cc1)c1ccc([N+](=O)[O-])o1,435
3,CC1(C)CCN(S(=O)(=O)c2ccc(NC(=O)c3ccc([N+](=O)[O-])o3)cc2)CC1,765

# Now from value to compound:
row,EC50 [nM],Compound
1,741,O=C(Nc1ccc(S(=O)(=O)N2CCCCC2)cc1)c1ccc([N+](=O)[O-])o1
2,785,O=C(Nc1ccc(S(=O)(=O)N2CCC(Cl)CC2)cc1)c1ccc([N+](=O)[O-])o1
3,652,CC(C)(C)C1CCN(S(=O)(=O)c2ccc(NC(=O)c3ccc([N+](=O)[O-])o3)cc2)CC1
